Assay results: ChEMBL document CHEMBL2150955, “Design, synthesis and evaluation of N-(substituted benzothiazol-2-yl)amides as anticonvulsant and neuroprotective” (Eur J Med Chem, 2012)
Activity calls are given as the source filed them. The rule behind the calls is not given here.

Key:
Mus musculus [1] = experiment: Hepatotoxicity in mouse assessed as effect on SGPT level at 30 mg/kg/day, po dosed for 2 weeks relative to control; assay type: toxicity, organism-based; design: route oral; settings: in vivo, 336 h
How it was run: (§1)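 Serum SGOT, SGPT, alkaline phosphatase, total albumin and total protein were measured in treated mice against controls (n = 6). Data were analysed by ANOVA followed by Student's t test.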

Mus musculus [2] = experiment: Anticonvulsant activity in ip dosed mouse assessed as compound concentration causing protection against maximal electroshock-induced seizures in half or more test animals after 0.5 hrs; assay type: functional; settings: read-out: MED
How it was run: (§2)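 Albino mice of either sex (25-30 g), housed under standard conditions with free access to pellet diet and water. Compounds given at 30, 100 and 300 mg/kg (n = 6). MES and scPTZ seizures were read at 0.5 h and 4 h. The value recorded is the minimum dose protecting half or more of the mice; 300 mg/kg is the maximum dose.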

Mus musculus [3] = experiment: CNS depressant activity in mouse assessed as immobility time at 100 mg/kg, ip measured 60 mins post dose by porsolt's swimming pool test; assay type: organism-based; design: dose 100 mg/kg, route intraperitoneal; settings: in vivo, 1 h
How it was run: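 Behavioral depression was measured by Porsolt's swim test in albino mice of either sex. Immobility time (s) was recorded 24 h before as the control and again 60 min after treatment. Values are mean ± SEM of six mice, compared with Student's t test.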

Mus musculus [4] = experiment: Hepatotoxicity in mouse assessed as effect on SGOT level at 30 mg/kg, po after 2 weeks relative to control; assay type: toxicity, organism-based; design: dose 30 mg/kg, route oral; settings: in vivo, 336 h; how it was run: as §1
Mus musculus [5] = experiment: Anticonvulsant activity in ip dosed mouse assessed as compound concentration causing protection against subcutaneous pentylenetetrazol-induced seizures in half or more test animals after 4 hrs; assay type: functional; settings: read-out: MED; how it was run: as §2
Mus musculus [6] = experiment: Anticonvulsant activity in ip dosed mouse assessed as compound concentration causing protection against maximal electroshock-induced seizures in half or more test animals after 4 hrs; assay type: functional; settings: read-out: MED; how it was run: as §2
Mus musculus [7] = experiment: Neurotoxicity in mouse assessed as minimal motor impairment at 300 mg/kg, ip after 4 hrs by rotarod test; assay type: toxicity, organism-based; design: dose 300 mg/kg, route intraperitoneal; settings: in vivo
How it was run: (§3)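 Albino mice of either sex (25-30 g) received 30, 100 or 300 mg/kg (n = 6). Neurological deficit was assessed on the rotarod at 0.5 h and 4 h. The value recorded is the minimum dose producing neurotoxicity in half or more of the mice; 300 mg/kg is the maximum dose.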

Mus musculus [8] = experiment: Anticonvulsant activity in ip dosed mouse assessed as compound concentration causing protection against subcutaneous pentylenetetrazol-induced seizures in half or more test animals after 0.5 hrs; assay type: functional; settings: read-out: MED; how it was run: as §2
Mus musculus [9] = experiment: Hepatotoxicity in mouse assessed as effect on total protein level at 30 mg/kg/day, po dosed for 2 weeks relative to control; assay type: toxicity, organism-based; design: route oral; settings: in vivo, 336 h; how it was run: as §1
Mus musculus [10] = experiment: Neuroprotective activity in acrylamide-intoxicated mouse assessed as reduction in brain malonaldehyde level at 50 mg/kg, ip dosed 3 days/week for 3 weeks administered 10 mins before acrylamide challenge by TBARS detection assay; assay type: functional, organism-based; design: dose 50 mg/kg
How it was run: (§4)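 Mice were given acrylamide to induce brain degeneration, with compound administered 10 min before the acrylamide. Brain MDA (lipid peroxidation) and LDH activity were measured against controls. Values are mean ± SEM of six animals, compared with Student's t test.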

Mus musculus [11] = experiment: Hepatotoxicity in mouse assessed as effect on alkaline phosphatase level at 30 mg/kg/day, po dosed for 2 weeks relative to control; assay type: toxicity, organism-based; design: route oral; settings: in vivo, 336 h; how it was run: as §1
Mus musculus [12] = experiment: Hepatotoxicity in mouse assessed as effect on total albumin level at 30 mg/kg/day, po dosed for 2 weeks relative to control; assay type: toxicity, organism-based; design: route oral; settings: in vivo, 336 h; how it was run: as §1
Mus musculus [13] = experiment: Neurotoxicity in mouse assessed as minimal motor impairment at 300 mg/kg, ip after 0.5 hrs by rotarod test; assay type: toxicity, organism-based; design: dose 300 mg/kg, route intraperitoneal; settings: in vivo; how it was run: as §3
Mus musculus [14] = experiment: Neuroprotective activity in acrylamide-intoxicated mouse assessed as reduction in brain LDH level at 50 mg/kg, ip dosed 3 days/week for 3 weeks administered 10 mins before acrylamide challenge by spectrophotometry; assay type: functional, organism-based; design: dose 50 mg/kg; how it was run: as §4
Mus musculus [15] = experiment: Hepatotoxicity in mouse assessed as hepatic inflammation at 30 mg/kg/day, po dosed for 2 weeks by Harris haematoxylin-eosin staining based […] microscopic analysis relative to control; assay type: toxicity, organism-based; design: route oral; settings: in vivo, 336 h
Mus musculus [16] = experiment: Increase in GABA level in mouse brain at 30 mg/kg, po dosed for 7 days by spectrophotometry relative to control; assay type: functional
Mus musculus [17] = experiment: Hepatotoxicity in mouse assessed as hepatocytes degeneration at 30 mg/kg/day, po dosed for 2 weeks by Harris haematoxylin-eosin staining based […] microscopic analysis relative to control; assay type: toxicity, organism-based, Hepatocyte; design: route oral; settings: 336 h
Mus musculus [18] = species: Mus musculus; experiment: Protective index, ratio of TD50 for mouse to ED50 for anticonvulsant activity in mouse by maximal electroshock-seizure test; assay type: functional
Mus musculus [19] = experiment: Anticonvulsant activity in ip mouse assessed as protection against subcutaneous pentylenetetrazol-induced seizures; assay type: functional
How it was run: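 This is the Phase II quantitation in albino mice of either sex (25-30 g). […] TD50 came from the rotarod test, read 30 min after dosing. The protective index is TD50/ED50.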

Mus musculus [20] = experiment: Protective index, ratio of TD50 for mouse to ED50 for anticonvulsant activity in mouse by subcutaneous pentylenetetrazol-induced seizure test; assay type: functional
[21] = Neurotoxicity in ip dosed mouse after 30 mins by rotarod test; assay type: toxicity, organism-based; settings: in vivo
Mus musculus [22] = experiment: Hepatotoxicity in mouse assessed as morphological changes in hepatic parenchyma at 30 mg/kg/day, po dosed for 2 weeks by Harris haematoxylin-eosin staining based […] microscopic analysis relative to control; assay type: toxicity, organism-based; design: route oral; settings: in vivo, 336 h
Mus musculus [23] = experiment: Anticonvulsant activity in ip dosed mouse assessed as protection against maximal electroshock-induced seizures; assay type: functional
Mus musculus [24] = experiment: Hepatotoxicity in mouse assessed as liver necrosis at 30 mg/kg/day, po dosed for 2 weeks by Harris haematoxylin-eosin staining based […] microscopic analysis relative to control; assay type: toxicity, organism-based; design: route oral; settings: in vivo, 336 h
Mus musculus [25] = experiment: Anticonvulsant activity in mouse assessed as protection against subcutaneous pentylenetetrazol-induced seizures at 300 mg/kg, ip after 4 hrs; assay type: functional, organism-based; design: dose 300 mg/kg; how it was run: as §2
Mus musculus [26] = experiment: Anticonvulsant activity in mouse assessed as protection against subcutaneous pentylenetetrazol-induced seizures at 300 mg/kg, ip after 0.5 hrs; assay type: functional, organism-based; design: dose 300 mg/kg; how it was run: as §2
Mus musculus [27] = experiment: Anticonvulsant activity in mouse assessed as protection against maximal electroshock-induced seizures at 300 mg/kg, ip after 0.5 hrs; assay type: functional, organism-based; design: dose 300 mg/kg; how it was run: as §2
Mus musculus [28] = experiment: Neurotoxicity in ip dosed mouse assessed as minimal motor impairment after 4 hrs by rotarod test; assay type: toxicity, organism-based; settings: in vivo; how it was run: as §3
Mus musculus [29] = experiment: Neurotoxicity in ip dosed mouse assessed as minimal motor impairment after 0.5 hrs by rotarod test; assay type: toxicity, organism-based; settings: in vivo; how it was run: as §3
Mus musculus [30] = experiment: Anticonvulsant activity in mouse assessed as protection against maximal electroshock-induced seizures at 300 mg/kg, ip after 4 hrs; assay type: functional, organism-based; design: dose 300 mg/kg; how it was run: as §2

Row | SMILES | Time (Mus musculus [3]) | Activity (Mus musculus [1]) | minimal effective dose (Mus musculus [2]) | Activity (Mus musculus [4]) | minimal effective dose (Mus musculus [5]) | minimal effective dose (Mus musculus [6]) | Activity (Mus musculus [7]) | minimal effective dose (Mus musculus [8]) | Activity (Mus musculus [9]) | Activity (Mus musculus [10]) | Activity (Mus musculus [11]) | Activity (Mus musculus [12]) | Activity (Mus musculus [13]) | Activity (Mus musculus [14]) | Activity (Mus musculus [25]) | Activity (Mus musculus [26]) | Activity (Mus musculus [27]) | further results
1 | O=C(Nc1nc2ccc(Cl)cc2s1)c1ccccc1C(=O)c1ccccc1 | 157 s |  |  |  | 300 mg/kg | 100 mg/kg | Non-toxic |  |  |  |  |  | Non-toxic |  |  | inactive | inactive | 
2 | COc1ccc2nc(NC(=O)c3ccccc3C(=O)c3ccccc3)sc2c1 | 177 s |  |  |  | 300 mg/kg | 100 mg/kg | Non-toxic | 300 mg/kg |  |  |  |  | Non-toxic |  |  |  | inactive | 
3 | CCCC(CCC)C(=O)[O-].[Na+] [VALPROATE SODIUM] |  |  |  |  |  |  |  |  |  |  |  |  |  |  |  |  |  | ED50 (Mus musculus [19]): 149 mg/kg
4 | O=C(Nc1nc2ccc(F)cc2s1)c1ccccc1C(=O)c1ccccc1 | 147.3 s |  |  |  | 300 mg/kg | 100 mg/kg |  |  |  |  |  |  |  |  |  | inactive | inactive | MTC (Mus musculus [28]): 300 mg/kg; MTC (Mus musculus [29]): 300 mg/kg
5 | O=C(Nc1nc2ccc([N+](=O)[O-])cc2s1)c1ccccc1C(=O)c1ccccc1 | 154.3 s |  | 300 mg/kg |  |  |  |  |  |  |  |  |  |  |  | inactive | inactive |  | Activity (Mus musculus [30]): inactive; MTC (Mus musculus [28]): 300 mg/kg; MTC (Mus musculus [29]): 300 mg/kg

Continued, in another order:

Row | Time (Mus musculus [3]) | SMILES | Activity (Mus musculus [1]) | minimal effective dose (Mus musculus [2]) | Activity (Mus musculus [4]) | minimal effective dose (Mus musculus [5]) | minimal effective dose (Mus musculus [6]) | Activity (Mus musculus [7]) | minimal effective dose (Mus musculus [8]) | Activity (Mus musculus [9]) | Activity (Mus musculus [10]) | Activity (Mus musculus [11]) | Activity (Mus musculus [12]) | Activity (Mus musculus [13]) | Activity (Mus musculus [14]) | Activity (Mus musculus [25]) | Activity (Mus musculus [26]) | Activity (Mus musculus [27]) | further results
6 | 130 s | Cc1ccc2nc(NC(=O)CCC(=O)c3ccccc3)sc2c1 | Non-toxic | 100 mg/kg | Non-toxic | 300 mg/kg | 100 mg/kg | Non-toxic | 300 mg/kg | Toxic | Active | Non-toxic | Non-toxic | Non-toxic | Active |  |  |  | 
7 | 135.6 s | COc1ccc2nc(NC(=O)CCC(=O)c3ccccc3)sc2c1 | Non-toxic | 30 mg/kg | Non-toxic | 100 mg/kg | 30 mg/kg | Non-toxic | 100 mg/kg | Non-toxic | Active | Non-toxic | Non-toxic | Non-toxic | Active |  |  |  | Activity (Mus musculus [15]): Non-toxic; fold change (FC) (Mus musculus [16]): 1.8; Activity (Mus musculus [17]): Non-toxic; Ratio TD50/ED50 (Mus musculus [18]): 8.4; ED50 (Mus musculus [19]): 85.2 mg/kg; Ratio TD50/ED50 (Mus musculus [20]): 4; TD50 at 0.5 h [21]: 348 mg/kg; Activity (Mus musculus [22]): Non-toxic; ED50 (Mus musculus [23]): 41 mg/kg; Activity (Mus musculus [24]): Non-toxic
8 | 160 s | O=C(CCC(=O)c1ccccc1)Nc1nc2ccc(F)cc2s1 |  |  |  |  | 300 mg/kg | Non-toxic |  |  |  |  |  | Non-toxic |  | inactive | inactive | inactive | 
9 | 134.5 s | O=C(CCC(=O)c1ccccc1)Nc1nc2ccc(Cl)cc2s1 | Non-toxic | 300 mg/kg | Non-toxic | 300 mg/kg | 300 mg/kg | Non-toxic | 300 mg/kg | Non-toxic | Active | Non-toxic | Non-toxic | Non-toxic | Active |  |  |  | 
10 | 146.6 s | O=C(CCC(=O)c1ccccc1)Nc1nc2cc(Cl)c(F)cc2s1 |  | 300 mg/kg |  |  | 300 mg/kg | Non-toxic |  |  |  |  |  | Non-toxic |  | inactive | inactive |  | 
